ChEMBL document CHEMBL4251575, “Design, synthesis, and biological evaluation of 1,3-diarylisoquinolines as novel topoisomerase I catalytic inhibitors” (Eur J Med Chem, 2018)
Active and inactive are the calls of the source. The calls are words filed in the database; no cut-off is given here.

Experiments:
[1] = biological target: DNA topoisomerase 2-alpha (Homo sapiens) (UniProt P11388); experiment: Inhibition of human DNA topoisomerase 2 alpha-mediated DNA relaxation at 100 uM incubated for 30 mins using pBR322 DNA substrate by ethidium bromide dye-based agarose gel electrophoresis
Sequence of DNA topoisomerase 2-alpha (Homo sapiens) (P11388 whole entry): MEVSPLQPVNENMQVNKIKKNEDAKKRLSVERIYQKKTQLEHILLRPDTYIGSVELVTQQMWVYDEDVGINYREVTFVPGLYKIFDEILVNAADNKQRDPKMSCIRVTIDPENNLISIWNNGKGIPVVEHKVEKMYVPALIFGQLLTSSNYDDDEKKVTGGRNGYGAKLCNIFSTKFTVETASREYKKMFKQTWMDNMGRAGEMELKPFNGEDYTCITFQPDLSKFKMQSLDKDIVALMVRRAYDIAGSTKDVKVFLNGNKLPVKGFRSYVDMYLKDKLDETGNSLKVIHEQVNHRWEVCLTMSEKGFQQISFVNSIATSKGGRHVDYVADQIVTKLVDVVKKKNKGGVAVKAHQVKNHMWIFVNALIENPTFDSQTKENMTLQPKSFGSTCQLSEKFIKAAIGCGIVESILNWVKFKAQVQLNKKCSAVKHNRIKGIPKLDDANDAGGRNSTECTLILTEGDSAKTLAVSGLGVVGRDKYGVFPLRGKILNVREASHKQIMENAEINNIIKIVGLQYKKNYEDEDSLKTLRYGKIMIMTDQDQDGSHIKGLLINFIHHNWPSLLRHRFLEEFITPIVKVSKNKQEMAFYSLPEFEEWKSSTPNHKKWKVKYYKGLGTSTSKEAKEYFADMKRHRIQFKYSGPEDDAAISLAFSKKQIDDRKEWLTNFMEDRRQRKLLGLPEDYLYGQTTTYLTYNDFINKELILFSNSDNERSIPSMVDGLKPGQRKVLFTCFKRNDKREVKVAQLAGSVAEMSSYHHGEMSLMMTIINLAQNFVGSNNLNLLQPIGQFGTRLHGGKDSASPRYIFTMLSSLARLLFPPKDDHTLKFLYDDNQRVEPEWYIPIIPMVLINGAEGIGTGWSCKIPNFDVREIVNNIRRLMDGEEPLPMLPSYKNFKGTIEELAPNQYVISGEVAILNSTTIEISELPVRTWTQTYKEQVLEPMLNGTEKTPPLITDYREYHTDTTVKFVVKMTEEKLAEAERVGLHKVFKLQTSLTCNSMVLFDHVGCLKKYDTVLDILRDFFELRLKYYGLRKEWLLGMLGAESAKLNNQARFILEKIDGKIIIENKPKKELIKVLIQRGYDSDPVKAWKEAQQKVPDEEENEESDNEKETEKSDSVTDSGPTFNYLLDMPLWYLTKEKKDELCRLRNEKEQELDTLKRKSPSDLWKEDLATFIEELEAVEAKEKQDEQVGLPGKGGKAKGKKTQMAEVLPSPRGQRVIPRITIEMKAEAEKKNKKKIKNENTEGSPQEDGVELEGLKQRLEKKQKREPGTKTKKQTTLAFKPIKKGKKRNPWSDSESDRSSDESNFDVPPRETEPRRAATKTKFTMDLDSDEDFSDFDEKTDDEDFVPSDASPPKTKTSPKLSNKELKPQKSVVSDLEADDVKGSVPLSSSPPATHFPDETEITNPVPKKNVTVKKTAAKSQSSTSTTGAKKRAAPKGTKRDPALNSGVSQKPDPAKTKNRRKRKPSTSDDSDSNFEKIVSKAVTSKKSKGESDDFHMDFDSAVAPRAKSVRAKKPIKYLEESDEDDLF
In short: (§1)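 Stopped with EDTA and run on 1% agarose/TAE at 25 V for 4 h. EtBr-stained; supercoiled DNA quantified as % inhibition. Relative values are the ratio to the etoposide control.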

HCT-15 = experiment: Cytotoxicity against human HCT15 cells after 72 hrs by cell counting kit-8 analysis; assay type: functional, cell-based; conditions: HCT-15, 72 h
In short: (§2)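 Cells seeded at 2×10^5 or 1×10^5 per well, grown overnight in medium with 10% FBS at 37 °C, 5% CO₂, then FBS-starved 4 h. Graded compound concentrations given for 72 h. CCK-8 then added for 4 h and absorbance read at 450 nm. IC50 from a four-parameter logistic fit; mean ± S.D. of three experiments, each in triplicate.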

[2] = biological target: T1, DNA topoisomerase 1 (Homo sapiens) (UniProt P11387); experiment: Inhibition of human recombinant DNA topoisomerase 1-mediated DNA relaxation at 100 uM incubated for 30 mins using pBR322 DNA substrate by ethidium bromide dye-based agarose gel electrophoresis relative to control camptothecin
T1 sequence (whole entry): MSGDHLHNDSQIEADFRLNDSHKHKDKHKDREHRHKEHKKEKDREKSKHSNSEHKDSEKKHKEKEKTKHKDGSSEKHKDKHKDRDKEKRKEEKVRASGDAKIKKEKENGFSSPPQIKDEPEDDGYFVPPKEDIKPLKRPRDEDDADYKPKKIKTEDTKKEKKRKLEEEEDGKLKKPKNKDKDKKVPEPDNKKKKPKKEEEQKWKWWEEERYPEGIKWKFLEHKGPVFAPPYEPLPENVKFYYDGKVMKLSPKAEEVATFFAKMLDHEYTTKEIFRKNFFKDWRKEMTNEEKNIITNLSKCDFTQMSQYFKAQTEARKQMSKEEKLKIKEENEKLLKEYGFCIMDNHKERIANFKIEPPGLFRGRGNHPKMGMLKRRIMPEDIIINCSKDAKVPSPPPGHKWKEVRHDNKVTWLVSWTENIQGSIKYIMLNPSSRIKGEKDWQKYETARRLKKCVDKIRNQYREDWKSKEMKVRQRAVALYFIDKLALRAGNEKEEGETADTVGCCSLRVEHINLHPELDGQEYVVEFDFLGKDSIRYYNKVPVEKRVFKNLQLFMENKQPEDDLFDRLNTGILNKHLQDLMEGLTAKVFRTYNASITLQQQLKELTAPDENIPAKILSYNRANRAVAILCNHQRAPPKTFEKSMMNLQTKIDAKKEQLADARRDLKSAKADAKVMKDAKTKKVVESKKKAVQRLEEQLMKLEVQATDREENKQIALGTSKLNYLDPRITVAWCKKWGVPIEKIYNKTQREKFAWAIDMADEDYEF
In short: (§3)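 pBR322 (100 ng) with recombinant human topo I (0.4 units) in 10 mM Tris-HCl pH 7.9, 150 mM NaCl, 0.1% BSA, 1 mM spermidine, 5% glycerol, 30 min at 37 °C. Stopped with sarcosyl/glycerol/dye and run on 1% agarose/TAE at 15 V for 7 h. EtBr-stained; supercoiled DNA quantified as % inhibition. Relative values are the ratio to the camptothecin control.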

[3] = biological target: T1, DNA topoisomerase 1 (Homo sapiens); experiment: Inhibition of human recombinant DNA topoisomerase 1-mediated DNA relaxation at 100 uM incubated for 30 mins using pBR322 DNA substrate by ethidium bromide dye-based agarose gel electrophoresis; in short: as §3
MCF-10A = experiment: Cytotoxicity against human MCF10A cells after 72 hrs by cell counting kit-8 analysis; assay type: cell-based; in short: as §2
[4] = biological target: T1, DNA topoisomerase 1 (Homo sapiens); experiment: Poison activity at topoisomerase 1 in human T47D cells assessed as induction of induction of DNA damage by measuring tail DNA levels at 10 uM after 24 hrs by SYBR Green staining-based comet assay; assay type: cell-based
In short: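 T47D cells seeded at 1×10^5 per well and treated 24 h, then trypsinized and suspended in ice-cold PBS. Embedded in low-melting agarose, lysed 30 min at 4 °C and alkaline-unwound (pH > 13) 30 min at r.t. Alkaline electrophoresis 20 min at 15 V, then SYBR Green stain and fluorescence microscopy. Read-out is % tail DNA versus untreated and CPT controls.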

[5] = biological target: T1, DNA topoisomerase 1 (Homo sapiens); experiment: Poison activity at human topoisomerase 1 assessed as induction of relaxation of pHOT1 DNA substrate at 1000 uM incubated for 30 mins by ethidium bromide dye-based agarose gel electrophoresis analysis
In short: (§4)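 pHOT1 (100 ng) relaxed first with topo I (3 units) in 10 mM Tris-HCl pH 7.5, 1 mM EDTA, 30 min at 37 °C. Compound then added for a further 30 min at 37 °C; amsacrine positive control at 100–1000 μM. Stopped with 1% SDS and run on 1% agarose at 15 V/cm for 12–15 h. EtBr-stained and imaged.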

[6] = biological target: T1, DNA topoisomerase 1 (Homo sapiens); experiment: Inhibition of human recombinant DNA topoisomerase 1-mediated DNA relaxation at 20 uM incubated for 30 mins using pBR322 DNA substrate by ethidium bromide dye-based agarose gel electrophoresis relative to control camptothecin; in short: as §3
[7] = biological target: T1, DNA topoisomerase 1 (Homo sapiens); experiment: Inhibition of DNA topoisomerase-1 in human T47D cells assessed as decrease in free topoisomerase-1 levels incubated for 2 hrs by band depletion assay; assay type: cell-based
In short: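 T47D cells seeded at 2×10^5 in 60-mm plates. On day 2 they were treated 2 h at 37 °C, harvested by trypsin and held in PBS containing the same compound concentration. Lysis in 62.5 mM Tris-HCl pH 6.8, 1 mM EDTA, 2% SDS with sonication, then centrifuged. 50 µg protein run on 8% SDS-PAGE; Western blot for free topo I with ECL detection.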

[8] = biological target: T1, DNA topoisomerase 1 (Homo sapiens); experiment: Inhibition of human recombinant DNA topoisomerase 1-mediated DNA relaxation at 20 uM incubated for 30 mins using pBR322 DNA substrate by ethidium bromide dye-based agarose gel electrophoresis; in short: as §3
[9] = biological target: T1, DNA topoisomerase 1 (Homo sapiens); experiment: Poison activity at topoisomerase 1 in human T47D cells assessed as induction of induction of DNA damage by measuring tail DNA levels at 5 uM after 24 hrs by SYBR Green staining-based comet assay; assay type: cell-based
In short: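 T47D cells seeded 1 x 10⁵ per well, treated 24 h, trypsinised, resuspended in ice-cold PBS, embedded in low-melting agarose on slides. Lysed 30 min at 4 °C in the dark, alkaline unwinding (pH > 13) 30 min at r.t., alkaline electrophoresis 20 min at 15 V, SYBR Green staining, fluorescence microscopy; % tail DNA versus untreated control.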

Sus scrofa [10] = organism: Sus scrofa; experiment: Inhibition of porcine brain tubulin polymerization at 15 uM after 61 mins by spectroscopic analysis
In short: (§5)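 Porcine brain tubulin at 1.5 mg/mL final in cold PEM buffer (80 mM Na-PIPES pH 6.9, 1 mM MgCl₂, 30% glycerol, 1 mM EGTA) with 1 mM GTP. Compounds were dissolved in DMSO and diluted in PEM. They were pre-warmed 2 min at 37 °C before tubulin was added. DMSO vehicle and paclitaxel controls. A340 was read each minute for 61 min at 37 °C.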

[11] = biological target: T1, DNA topoisomerase 1 (Homo sapiens); experiment: Poison activity at topoisomerase 1 (unknown origin) assessed as […] in enzyme mediated DNA cleavage complex formation by measuring increase in nicked DNA level at 500 uM using supercoiled pBR322 plasmid DNA as substrate after 20 mins by ethidium bromine dye-based agarose gel electrophoresis analysis
In short: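 Supercoiled pBR322 (100 ng) pre-reacted 10 min with topo I (3 units), then compound added for 20 min at 37 °C. Stopped with 0.5% sarcosyl and digested with proteinase K at 45 °C for 30 min, then heated 2 min at 70 °C. Run on 1.5% agarose/TAE containing 0.5 μg/mL EtBr; nicked DNA versus DMSO control, CPT as poison control.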

DNA = experiment: Binding affinity to […] (unknown origin) at 100 uM preincubated for 30 mins in presence of Hoechst 33342 followed by compound addition measured after 30 mins by fluorescence assay; assay type: nucleic-acid assay
In short: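 ctDNA (30 µM final) pre-mixed with Hoechst 33342 (1 µg/mL final) in 10 mM Tris (pH 7.2), 30 min at r.t. with shaking. Compound then added (0–100 μM series; DMSO 1% in all wells, DMSO-only control) and incubated 30 min at r.t. Fluorescence read at 361 nm excitation, emission spectrum 400–600 nm.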

[12] = biological target: T1, DNA topoisomerase 1 (Homo sapiens); experiment: Inhibition of free DNA topoisomerase-1 in human T47D cells at 50 uM assessed as suppression of camptothecin-induced decrease in free topoisomerase-1 levels pre-treated before camptothecin addition and measured after 2 hrs by band depletion assay; assay type: cell-based
Sus scrofa [13] = organism: Sus scrofa; experiment: Induction of porcine brain tubulin polymerization at 10 uM after 61 mins by spectroscopic analysis; in short: as §5
[14] = biological target: DNA topoisomerase 2-alpha (Homo sapiens) (UniProt P11388); experiment: Inhibition of human DNA topoisomerase 2 alpha-mediated DNA relaxation at 100 uM incubated for 30 mins using pBR322 DNA substrate by ethidium bromide dye-based agarose gel electrophoresis relative to control etoposide; in short: as §1
T47D = experiment: Cytotoxicity against human T47D cells after 72 hrs by cell counting kit-8 analysis; assay type: functional, cell-based; in short: as §2
[15] = biological target: T1, DNA topoisomerase 1 (Homo sapiens); experiment: Poison activity at human topoisomerase 1 assessed as induction of relaxation of pHOT1 DNA substrate at 100 to 1000 uM incubated for 30 mins by ethidium bromide dye-based agarose gel electrophoresis analysis; in short: as §4
Sus scrofa [16] = organism: Sus scrofa; experiment: Inhibition of porcine brain tubulin polymerization at 10 uM after 61 mins by spectroscopic analysis; in short: as §5

Compound | inhibition [1] [%] | IC50 (HCT-15) [nM] | Ratio [2] | inhibition [3] [%] | IC50 (MCF-10A) [µM] | Activity [4] [%] | Activity [5] | Ratio [6] | inhibition [7] | inhibition [8] [%] | Activity [9] [%] | inhibition (Sus scrofa [10]) | Activity [11] | Activity (DNA) | inhibition [12] | Tubulin polymerization induction (Sus scrofa [13]) | Ratio [14] | IC50 (T47D) [nM] | Activity [15] | inhibition (Sus scrofa [16])
COc1ccc(-c2cc3cc(C)ccc3c(-c3cccc(N)c3)n2)c(C)c1 | 4.1 | 2770 | 1.22 | 79.7 | 5.74 | 9.43 | inactive | 2.53 | inactive | 72.4 | 5.82 | Active | inactive | inactive | Active | inactive | 0.06 | 740 |  | 
CC[C@@]1(O)C(=O)OCc2c1cc1n(c2=O)Cc2cc3ccccc3nc2-1 |  |  |  |  |  |  |  |  |  |  | 25 |  |  |  |  |  |  |  |  | 
COc1cc(NS(C)(=O)=O)ccc1Nc1c2ccccc2nc2ccccc12 |  |  |  |  |  |  |  |  |  |  |  |  |  |  |  |  |  |  | Active | 
COc1cc(OC)cc(-c2cc3ccc(N(C)C)cc3c(-c3cccc(N)c3)n2)c1 | 2.5 | 2530 | 1.12 | 73.1 | 42 |  |  | 2.5 |  | 71.5 |  |  |  |  |  | inactive | 0.04 | 3590 |  | inactive
